# Screening results (PubChem)
# STAT1 act-1: increases IFN-gamma driven STAT1 reporter signal; NIH 3T3 STAT1-luciferase reporter, luminescence; 100% = IFN-gamma alone, no compound; activation (% of control), % at 5.5 µM; 200,000 compounds, 2.6% hits;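 active = activation above the screen-wide mean activation plus 3 SD, cut at about 130% in these data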;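 also: raw ratio to IFN-gamma control signal so 100% means no change and 0% no light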
# APP 5'UTR act: activates APP 5'UTR luciferase reporter; activation, % at 2 µM; AID 1276; SH-SY5Y APP 5'UTR luciferase reporter, luminescence; zero percent = DMSO vehicle wells; 190,000 compounds, 1% hits;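 active = activation above a set limit, based on mean plus 3 SD of controls, cut at about 140% in these data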
# STAT1 inh: reduces IFN-gamma driven STAT1 reporter signal; 200,000 compounds, 0.35% hits; NIH 3T3 STAT1-luciferase reporter, luminescence; inhibition, % at 5.5 µM; AID 920;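 active = inhibition above a set limit, the mean inhibition across all tested compounds plus 3 SD, cut at about 34% in these data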;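 also: 0% = IFN-gamma with DMSO and 100% = IFN-gamma with 300 µM nifuroxazide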
# NF-kB expr up: NF-kB expression increase, human neuronal cells; NF-kB reporter expression; stronger effect = higher value; fold change at 12.5 µM; 190,000 compounds, 1.6% hits; AID 1239; in the data active = fold change above about 3.3
# STAT3 blocker: reduces IL-6 driven STAT3 reporter signal | U3A cells, IL-6 STAT3-luciferase reporter, luminescence; host cell line lacks STAT1 | inhibition, % at 5.5 µM | 190,000 compounds, 0.89% hits | AID 862;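 active = inhibition above the mean inhibition across all screened compounds plus 3 SD, cut at about 44% in these data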;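 also: 0% = DMSO only wells and 100% = 100 µM nifuroxazide control wells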
# STAT3 act-1: increases IL-6 driven STAT3 reporter signal; U3A cells, IL-6 STAT3-luciferase reporter, luminescence; 100% = signal with IL-6 EC80 alone; activation (% of control), % at 5.6 µM; 190,000 compounds, 0.91% hits; AID 871;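 active = activation above the screen-wide mean of compound activation plus 3 SD, cut at about 130% in these data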;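 also: 0% = background luminescence of wells with medium and substrate only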
#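 Material: STAT3-luciferase reporter U3A cells; Probe or stimulus: IL-6 (33 ng/mL); Incubation: compound pre-incubation 1 h before IL-6, then 6 h stimulation at 37 °C; Technique: luminescence from STAT3-driven luciferase reporter; Evaluation: % activation versus median of IL-6-stimulated wells; Controls: IL-6-only high control.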
# STAT3 act-2: confirmation of STAT3 signaling activators | shares compounds with STAT3 act-1 | U3A STAT3-luciferase reporter, IL-6 potentiation, luminescence; U3A cells lack STAT1; 100 means same as IL-6 alone | potentiation (% of control), % at 5.7 µM | 1,200 compounds, 64% hits | AID 1267;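 active = percent activation of the STAT3 luciferase reporter above a set limit taken from the earlier primary screen, cut at about 130% in these data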;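 also: 0% = background signal of medium plus substrate and 100% = median of IL-6 with DMSO wells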
# NFkB act 2: activates NF-kappaB, counter-screen to STAT3 activators | shares compounds with STAT3 act-1 | AID 1309 | 1,200 compounds, 11% hits | activation (% of control), % at 5.7 µM | human cells, NF-kappaB reporter activation; in the data active = activation above about 120%;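 also: reporter induced by TNF-alpha stimulation; 100% = median of stimulated DMSO wells and 0% = no signal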
# STAT1 act-2: counter-screen for STAT3 activators: STAT1 activation; shares compounds with STAT3 act-1; NIH 3T3 STAT1-luciferase reporter, IFN-gamma, luminescence; activation (% of control), % at 5.7 µM; 1,200 compounds, 13% hits;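 active = activation above the solvent-only control well mean plus 3 SD, set per screening run, cut at about 120% in these data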;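 also: 100% = IFN-gamma with DMSO median signal so 100% means no change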
# Numbers without * were called inactive; nt = not tested or not shown. A selection: hits, their analogues and other compounds. The true share with any hit is near 5.1%.
SMILES,STAT1 act-1,APP 5'UTR act,STAT1 inh,NF-kB expr up,STAT3 blocker,STAT3 act-1,STAT3 act-2,NFkB act 2,STAT1 act-2
CC1CN(Cc2ccc(Cl)cc2Cl)CC(C)O1 (stereo not drawn),112.4,5.5,-13.6,1.19,-49.2,141.6*,128.9,118.2,125.2*
CC(=O)N1CCN(C(=O)COc2ccccc2C(=O)Nc2ccccc2)CC1,102.3,8.7,-0.8,1.03,9.8,95.8,nt,nt,nt
O=C1N(c2cccc(Cl)c2)C(c2ccc(Cl)cc2)N2CCCN12 (stereo not drawn),101.2,0.1,-1.3,0.87,7.7,95.5,nt,nt,nt
CCCc1nnc(N2C(=O)c3cccc4cccc(c34)C2=O)s1,93.5,16.3,7.1,0.87,-61.2,159.9*,145.7*,101.1,90.2
O=S(=O)(c1ccc(Br)cc1)N1CCN(c2ccc3nnc(-c4ccccc4)n3n2)CC1,100.5,5.1,-0.6,0.67,-68.6,166.9*,144.0*,108.8,101.0
Cc1cc2ccccn2c1C(=O)Nc1ccc(Cl)cc1,119.3,89.4,-19.9,1.1,-61.8,155.9*,165.9*,114.0,118.2
CCOC(=O)c1cc2c(C)nn(-c3ccccc3)c2s1,111.6,-5.4,-12.6,nt,-53.7,148.1*,131.5,105.3,110.5
N#Cc1ccc(/C=C\c2nccc3c2[nH]c2ccccc23)cc1,118.8,9.7,-23.8,0.72,-62.5,157.1*,141.2*,102.9,102.6
O=C(NC(=S)Nc1nc2c(s1)CCCC2)c1ccccc1,121.1,191.2*,-23.6,1.6,-60.7,147.8*,205.8*,141.9*,199.9*
O=C(CSCc1ccccc1)N=Nc1c(O)[nH]c2ccccc12,103.8,6.4,-4.2,1.78,17.4,87.8,nt,nt,nt
Cc1cc(NS(=O)(=O)c2ccc(Nc3nc(-c4sc(C)nc4C)cs3)cc2)no1,100.9,9.1,-0.9,1.02,-2.4,100.7,nt,nt,nt
CCOc1ccc(-n2c(SCC(=O)Nc3cc(OC)c([N+](=O)[O-])cc3C)nc3ccccc32)cc1,94.6,15.7,6.0,0.84,7.5,93.6,nt,nt,nt
O=C(CCc1ccccc1)Nc1ccc(F)cc1F,108.9,-47.4,-9.7,1.8,4.2,97.8,nt,nt,nt
O=C(Nc1ccc(S(=O)(=O)NC2=NCCCCC2)cc1)c1ccc2ccccc2n1,110.4,7.8,-10.4,1.2,19.0,84.9,nt,nt,nt
O=C(CN1CCN(c2nc(-c3ccccc3)cs2)CC1)NNC(=O)c1ccco1,93.2,5.0,6.6,0.98,8.4,95.0,nt,nt,nt
COc1ccc(CNc2nc(S(=O)(=O)c3ccccc3)c(Cl)s2)cc1OC,92.9,-8.7,7.9,0.86,12.4,92.2,nt,nt,nt
CCSc1nnc(NC(=O)c2cc(C)nc3ccccc23)s1,100.7,-8.8,-0.7,0.78,-1.3,104.6,nt,nt,nt
Cc1nc2cc(-c3cccc(F)c3)nn2c(N2CCN(C(=O)c3ccco3)CC2)c1C,97.5,15.2,2.7,1.99,-48.6,136.7*,119.6,113.7,90.9
CCOc1cc(NC(=S)NCCCN2CCOCC2)c(OCC)cc1NC(=O)C1CC1,87.6,23.4,13.7,0.86,10.9,94.8,nt,nt,nt
CCOCCCNC(=O)c1ccc2c(c1)N=C(CC)c1cc(Br)ccc1S2,117.0,-94.4,-19.4,3.04,-45.7,157.2*,122.0,160.3*,119.3
Oc1ccccc1-c1cc(-c2cccc(F)c2)n[nH]1,109.3,202.0*,-10.1,9.9*,-50.8,145.4*,154.9*,139.7*,110.7
Cc1ccc(CC(=O)Nc2nc3c(s2)CCCC3)cc1,101.2,15.9,-5.7,3.35*,-49.3,140.7*,136.5*,103.4,113.8
Brc1ccc2ncnc(Nc3cccc4ccccc34)c2c1,75.1,14.0,27.7,0.48,-42.1,147.3*,163.2*,97.3,87.8
O=C(NNC1=NC2(CCCC2)Cc2ccccc21)c1ccncc1,98.2,-0.5,1.2,1.18,7.8,103.8,nt,nt,nt
CC(=O)NC(CC(=O)Nc1nc(C)cs1)c1ccccc1 (stereo not drawn),95.9,18.9,2.7,1.85,7.8,95.3,nt,nt,nt
SMILES,STAT1 act-1,APP 5'UTR act,STAT1 inh,NF-kB expr up,STAT3 blocker,STAT3 act-1,STAT3 act-2,NFkB act 2,STAT1 act-2
Cn1c(/N=C/c2cc(Cl)ccc2O)nc2ccccc21,103.7,-14.3,-4.0,1.37,-53.7,156.6*,130.2,108.7,90.3
CC1CCN(Cc2csc(N)n2)CC1,94.4,2.4,6.1,0.9,1.4,97.6,nt,nt,nt
COC(=O)C1CCN(C(=O)COC(=O)Cc2c[nH]c3ccccc23)CC1,94.7,-5.3,5.8,0.99,-39.6,140.2*,131.1,100.1,93.5
CCOC(=O)c1nc2ccccc2s1,120.0,17.3,-22.1,2.3,-50.2,146.3*,146.7*,116.5,133.5*
COc1ccc(-n2nnnc2S(=O)(=O)Cc2ccc(C(=O)O)cc2)cc1,75.8,-16.2,26.3,0.84,6.0,94.4,nt,nt,nt
O=C(O)c1cc(Cl)c2ccccc2c1O,99.5,29.5,4.0,0.91,-44.0,138.9*,130.5,108.8,107.2
Cc1c(/C=N\NC(=O)C2COc3ccccc3O2)c2ccccc2n1C (stereo not drawn),94.8,-91.4,5.8,3.21,-53.3,139.1*,98.2,110.8,107.2
COc1ccccc1-c1nnc(Nc2nc3c(OC)cccc3s2)o1,127.0,-87.1,-31.3,2.5,-45.0,141.9*,110.1,137.3*,141.1*
COc1ccc(COc2cc(-c3cccc(OC)c3)nc3ccc(NC(=O)c4ccc(N(C)C)cc4)cc23)cc1,106.7,-11.0,-7.4,0.53,-46.2,136.2*,91.6,98.7,103.7
OC1(c2ccccc2F)CCN(Cc2nnnn2Cc2ccc(F)cc2)CC1,105.5,10.3,-7.7,0.88,0.0,103.9,nt,nt,nt
CC(C)(C)C1CCc2c(C(=O)NNC(=O)CCC(=O)O)csc2C1 (stereo not drawn),104.8,25.2,-5.7,1.1,-3.4,103.9,nt,nt,nt
Cn1/c(=N/N=C/c2ccc(Cl)c([N+](=O)[O-])c2)sc2ccccc21,96.2,8.9,4.1,1.36,-56.8,156.4*,148.4*,108.2,112.7
Cc1ccc(OCCCCn2cnc3ccccc32)cc1,82.2,8.6,16.8,1.32,26.1,82.0,nt,nt,nt
CC(=O)N1N=C(c2ccccc2O)OC1(C)CC(=O)Nc1ccccc1 (stereo not drawn),99.1,1.8,1.0,0.88,-46.2,139.0*,139.5*,99.4,97.1
